ChEMBL document CHEMBL3046448, “Design and syntheses of novel phthalazin-1(2H)-one derivatives as acetohydroxyacid synthase inhibitors” (J Agric Food Chem, 2006)

Test system: Echinochloa crus-galli
Test: Herbicidal activity against Echinochloa crus-galli (barnyard grass) assessed as growth inhibition at 150 g ai/ha applied as pre-emergence treatment 24 hr after weeds seeds sowing under green house conditions measured 15 days post compound treatment
Format: functional
Conditions: read-out: GI
In short: (§1)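 Pre-emergence spray applied 24 h after sowing weeds in pots in a greenhouse. Clay soil: pH 6.5, 1.6% organic matter, 37.3% clay, CEC 12.1 cmol/kg. Formulation: 100 g/L emulsified concentrate (DMF solvent, TW-80 emulsifier) diluted with water to 150 g ai/ha. Untreated and DMF-treated controls. Growth inhibition judged visually at 15 days: ++ >80%, + 50-80%, − <50%.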

Compound | inhibition of growth at 150 g/ha
COc1cc(OC)nc(Oc2cccc3c(C)nn(Cc4cc(C)ccc4[N+](=O)[O-])c(=O)c23)n1 | < 50%
COc1cc(OC)nc(Oc2cccc3c(C)nn(Cc4ccccc4Cl)c(=O)c23)n1 | < 50%
COc1cc(OC)nc(Oc2cccc3c(C)nn(Cc4cccc(Cl)c4)c(=O)c23)n1 | < 50%
COc1cc(OC)nc(Oc2cccc3c(C)nn(Cc4ccccc4C)c(=O)c23)n1 | < 50%
CCCCn1nc(C)c2cccc(Oc3nc(OC)cc(OC)n3)c2c1=O | < 50%

Test system: Amaranthus retroflexus
Test: Herbicidal activity against Amaranthus retroflexus assessed as growth inhibition at 150 g ai/ha applied as pre-emergence treatment 24 hr after weeds seeds sowing under green house conditions measured 15 days post compound treatment
Format: functional
Conditions: read-out: GI
In short: as §1

Compound | inhibition of growth at 150 g/ha
COc1cc(OC)nc(Oc2cccc3c(C)nn(Cc4cc(C)ccc4[N+](=O)[O-])c(=O)c23)n1 | < 50%
COc1cc(OC)nc(Oc2cccc3c(C)nn(Cc4ccccc4Cl)c(=O)c23)n1 | < 50%
COc1cc(OC)nc(Oc2cccc3c(C)nn(Cc4cccc(Cl)c4)c(=O)c23)n1 | < 50%
COc1cc(OC)nc(Oc2cccc3c(C)nn(Cc4ccccc4C)c(=O)c23)n1 | < 50%
CCCCn1nc(C)c2cccc(Oc3nc(OC)cc(OC)n3)c2c1=O | < 50%

Test system: Chenopodium album
Test: Herbicidal activity against Chenopodium album assessed as growth inhibition at 150 g ai/ha applied as post-emergence treatment under green house conditions measured 15 days post compound treatment
Format: functional
Conditions: 360 h, read-out: GI
In short: (§2)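 Post-emergence spray on pot-grown dicot weeds at the two-leaf stage in a greenhouse. Clay soil: pH 6.5, 1.6% organic matter, 37.3% clay, CEC 12.1 cmol/kg. Formulation: 100 g/L DMF/TW-80 emulsified concentrate, water-diluted to 150 g ai/ha. Untreated and DMF solvent controls. Visual inhibition rating at 15 days: ++ >80%, + 50-80%, − <50%.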

Compound | inhibition of growth at 150 g/ha
COc1cc(OC)nc(Oc2cccc3c(C)nn(Cc4cc(C)ccc4[N+](=O)[O-])c(=O)c23)n1 | 50%
COc1cc(OC)nc(Oc2cccc3c(C)nn(Cc4ccccc4Cl)c(=O)c23)n1 | < 50%
COc1cc(OC)nc(Oc2cccc3c(C)nn(Cc4cccc(Cl)c4)c(=O)c23)n1 | 50%
COc1cc(OC)nc(Oc2cccc3c(C)nn(Cc4ccccc4C)c(=O)c23)n1 | 50%
CCCCn1nc(C)c2cccc(Oc3nc(OC)cc(OC)n3)c2c1=O | > 80%

Test system: Digitaria sanguinalis
Test: Herbicidal activity against Digitaria sanguinalis (hairy crabgrass) assessed as growth inhibition at 150 g ai/ha applied as post-emergence treatment under green house conditions measured 15 days post compound treatment
Format: functional
Conditions: 360 h, read-out: GI
In short: (§3)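 Monocot weeds grown in pots in a greenhouse and sprayed post-emergence at the one-leaf stage. Clay soil: pH 6.5, 1.6% organic matter, 37.3% clay, CEC 12.1 cmol/kg. Formulation: 100 g/L emulsified concentrate (DMF, TW-80) diluted with water to 150 g ai/ha. Untreated and DMF controls included. Growth inhibition scored visually after 15 days: ++ >80%, + 50-80%, − <50%.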

Compound | inhibition of growth at 150 g/ha
COc1cc(OC)nc(Oc2cccc3c(C)nn(Cc4cc(C)ccc4[N+](=O)[O-])c(=O)c23)n1 | < 50%
COc1cc(OC)nc(Oc2cccc3c(C)nn(Cc4ccccc4Cl)c(=O)c23)n1 | < 50%
COc1cc(OC)nc(Oc2cccc3c(C)nn(Cc4cccc(Cl)c4)c(=O)c23)n1 | < 50%
COc1cc(OC)nc(Oc2cccc3c(C)nn(Cc4ccccc4C)c(=O)c23)n1 | < 50%
CCCCn1nc(C)c2cccc(Oc3nc(OC)cc(OC)n3)c2c1=O | < 50%

Test system: Digitaria sanguinalis
Test: Herbicidal activity against Digitaria sanguinalis (hairy crabgrass) assessed as growth inhibition at 150 g ai/ha applied as pre-emergence treatment 24 hr after weeds seeds sowing under green house conditions measured 15 days post compound treatment
Format: functional
Conditions: read-out: GI
In short: as §1

Compound | inhibition of growth at 150 g/ha
COc1cc(OC)nc(Oc2cccc3c(C)nn(Cc4cc(C)ccc4[N+](=O)[O-])c(=O)c23)n1 | < 50%
COc1cc(OC)nc(Oc2cccc3c(C)nn(Cc4ccccc4Cl)c(=O)c23)n1 | < 50%
COc1cc(OC)nc(Oc2cccc3c(C)nn(Cc4cccc(Cl)c4)c(=O)c23)n1 | < 50%
COc1cc(OC)nc(Oc2cccc3c(C)nn(Cc4ccccc4C)c(=O)c23)n1 | < 50%
CCCCn1nc(C)c2cccc(Oc3nc(OC)cc(OC)n3)c2c1=O | < 50%

Test system: Brassica juncea
Test: Herbicidal activity against Brassica juncea assessed as growth inhibition at 150 g ai/ha applied as post-emergence treatment under green house conditions measured 15 days post compound treatment
Format: functional
Conditions: 360 h, read-out: GI
In short: as §2

Compound | inhibition of growth at 150 g/ha
COc1cc(OC)nc(Oc2cccc3c(C)nn(Cc4cc(C)ccc4[N+](=O)[O-])c(=O)c23)n1 | 50%
COc1cc(OC)nc(Oc2cccc3c(C)nn(Cc4ccccc4Cl)c(=O)c23)n1 | < 50%
COc1cc(OC)nc(Oc2cccc3c(C)nn(Cc4cccc(Cl)c4)c(=O)c23)n1 | 50%
COc1cc(OC)nc(Oc2cccc3c(C)nn(Cc4ccccc4C)c(=O)c23)n1 | 50%
CCCCn1nc(C)c2cccc(Oc3nc(OC)cc(OC)n3)c2c1=O | 50%

Test system: Echinochloa crus-galli
Test: Herbicidal activity against Echinochloa crus-galli (barnyard grass) assessed as growth inhibition at 150 g ai/ha applied as post-emergence treatment under green house conditions measured 15 days post compound treatment
Format: functional
Conditions: 360 h, read-out: GI
In short: as §3

Compound | inhibition of growth at 150 g/ha
COc1cc(OC)nc(Oc2cccc3c(C)nn(Cc4cc(C)ccc4[N+](=O)[O-])c(=O)c23)n1 | 50%
COc1cc(OC)nc(Oc2cccc3c(C)nn(Cc4ccccc4Cl)c(=O)c23)n1 | < 50%
COc1cc(OC)nc(Oc2cccc3c(C)nn(Cc4cccc(Cl)c4)c(=O)c23)n1 | 50%
COc1cc(OC)nc(Oc2cccc3c(C)nn(Cc4ccccc4C)c(=O)c23)n1 | < 50%
CCCCn1nc(C)c2cccc(Oc3nc(OC)cc(OC)n3)c2c1=O | 50%

Test system: Setaria viridis
Test: Herbicidal activity against Setaria viridis (green foxtail) assessed as growth inhibition at 150 g ai/ha applied as post-emergence treatment under green house conditions measured 15 days post compound treatment
Format: functional
Conditions: 360 h, read-out: GI
In short: as §3

Compound | inhibition of growth at 150 g/ha
COc1cc(OC)nc(Oc2cccc3c(C)nn(Cc4cc(C)ccc4[N+](=O)[O-])c(=O)c23)n1 | 50%
COc1cc(OC)nc(Oc2cccc3c(C)nn(Cc4ccccc4Cl)c(=O)c23)n1 | < 50%
COc1cc(OC)nc(Oc2cccc3c(C)nn(Cc4cccc(Cl)c4)c(=O)c23)n1 | < 50%
COc1cc(OC)nc(Oc2cccc3c(C)nn(Cc4ccccc4C)c(=O)c23)n1 | 50%
CCCCn1nc(C)c2cccc(Oc3nc(OC)cc(OC)n3)c2c1=O | 50%

Test system: Setaria viridis
Test: Herbicidal activity against Setaria viridis (green foxtail) assessed as growth inhibition at 150 g ai/ha applied as pre-emergence treatment 24 hr after weeds seeds sowing under green house conditions measured 15 days post compound treatment
Format: functional
Conditions: read-out: GI
In short: as §1

Compound | inhibition of growth at 150 g/ha
COc1cc(OC)nc(Oc2cccc3c(C)nn(Cc4cc(C)ccc4[N+](=O)[O-])c(=O)c23)n1 | < 50%
COc1cc(OC)nc(Oc2cccc3c(C)nn(Cc4ccccc4Cl)c(=O)c23)n1 | < 50%
COc1cc(OC)nc(Oc2cccc3c(C)nn(Cc4cccc(Cl)c4)c(=O)c23)n1 | < 50%
COc1cc(OC)nc(Oc2cccc3c(C)nn(Cc4ccccc4C)c(=O)c23)n1 | < 50%
CCCCn1nc(C)c2cccc(Oc3nc(OC)cc(OC)n3)c2c1=O | < 50%

Test system: Amaranthus retroflexus
Test: Herbicidal activity against Amaranthus retroflexus assessed as growth inhibition at 150 g ai/ha applied as post-emergence treatment under green house conditions measured 15 days post compound treatment
Format: functional
Conditions: 360 h, read-out: GI
In short: as §2

Compound | inhibition of growth at 150 g/ha
COc1cc(OC)nc(Oc2cccc3c(C)nn(Cc4cc(C)ccc4[N+](=O)[O-])c(=O)c23)n1 | > 80%
COc1cc(OC)nc(Oc2cccc3c(C)nn(Cc4ccccc4Cl)c(=O)c23)n1 | < 50%
COc1cc(OC)nc(Oc2cccc3c(C)nn(Cc4cccc(Cl)c4)c(=O)c23)n1 | > 80%
COc1cc(OC)nc(Oc2cccc3c(C)nn(Cc4ccccc4C)c(=O)c23)n1 | > 80%
CCCCn1nc(C)c2cccc(Oc3nc(OC)cc(OC)n3)c2c1=O | > 80%

Test system: Brassica juncea
Test: Herbicidal activity against Brassica juncea assessed as growth inhibition at 150 g ai/ha applied as pre-emergence treatment 24 hr after weeds seeds sowing under green house conditions measured 15 days post compound treatment
Format: functional
Conditions: read-out: GI
In short: as §1

Compound | inhibition of growth at 150 g/ha
COc1cc(OC)nc(Oc2cccc3c(C)nn(Cc4cc(C)ccc4[N+](=O)[O-])c(=O)c23)n1 | < 50%
COc1cc(OC)nc(Oc2cccc3c(C)nn(Cc4ccccc4Cl)c(=O)c23)n1 | < 50%
COc1cc(OC)nc(Oc2cccc3c(C)nn(Cc4cccc(Cl)c4)c(=O)c23)n1 | < 50%
COc1cc(OC)nc(Oc2cccc3c(C)nn(Cc4ccccc4C)c(=O)c23)n1 | < 50%
CCCCn1nc(C)c2cccc(Oc3nc(OC)cc(OC)n3)c2c1=O | < 50%

Target: T1, Acetolactate synthase, chloroplastic (Arabidopsis thaliana, UniProt P17597)
T1 sequence (P17597 whole entry): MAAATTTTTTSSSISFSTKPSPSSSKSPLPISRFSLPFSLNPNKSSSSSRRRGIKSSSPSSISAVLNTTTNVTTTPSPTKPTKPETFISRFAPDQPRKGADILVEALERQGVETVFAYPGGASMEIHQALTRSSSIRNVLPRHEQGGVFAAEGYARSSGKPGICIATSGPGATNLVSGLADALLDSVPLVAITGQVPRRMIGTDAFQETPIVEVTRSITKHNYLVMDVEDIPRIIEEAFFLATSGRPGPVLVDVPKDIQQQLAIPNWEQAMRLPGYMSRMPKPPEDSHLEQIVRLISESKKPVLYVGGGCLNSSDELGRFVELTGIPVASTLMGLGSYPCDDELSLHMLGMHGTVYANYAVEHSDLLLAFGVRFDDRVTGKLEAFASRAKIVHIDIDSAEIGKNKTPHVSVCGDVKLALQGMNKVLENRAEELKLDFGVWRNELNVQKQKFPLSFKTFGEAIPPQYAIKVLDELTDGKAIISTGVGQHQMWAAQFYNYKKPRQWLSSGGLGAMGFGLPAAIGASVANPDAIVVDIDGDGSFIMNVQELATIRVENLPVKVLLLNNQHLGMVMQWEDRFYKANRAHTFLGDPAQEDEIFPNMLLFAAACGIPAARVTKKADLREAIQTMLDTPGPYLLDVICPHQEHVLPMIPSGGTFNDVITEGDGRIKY
Test: Inhibition of wild type Arabidopsis thaliana acetohydroxyacid synthase
Conditions: not given

Compound | Ki
COc1cc(OC)nc(Oc2cccc3c(C)nn(Cc4cc(C)ccc4[N+](=O)[O-])c(=O)c23)n1 | 310 µM
COc1cc(OC)nc(Oc2cccc3c(C)nn(Cc4ccccc4Cl)c(=O)c23)n1 | 210 µM
COc1cc(OC)nc(Oc2cccc3c(C)nn(Cc4cccc(Cl)c4)c(=O)c23)n1 | 216 µM
COc1cc(OC)nc(Oc2cccc3c(C)nn(Cc4ccccc4C)c(=O)c23)n1 | 262 µM
CCCCn1nc(C)c2cccc(Oc3nc(OC)cc(OC)n3)c2c1=O | 441 µM

Test system: Chenopodium album
Test: Herbicidal activity against Chenopodium album assessed as growth inhibition at 150 g ai/ha applied as pre-emergence treatment 24 hr after weeds seeds sowing under green house conditions measured 15 days post compound treatment
Format: functional
Conditions: read-out: GI
In short: as §1

Compound | inhibition of growth at 150 g/ha
COc1cc(OC)nc(Oc2cccc3c(C)nn(Cc4cc(C)ccc4[N+](=O)[O-])c(=O)c23)n1 | < 50%
COc1cc(OC)nc(Oc2cccc3c(C)nn(Cc4ccccc4Cl)c(=O)c23)n1 | < 50%
COc1cc(OC)nc(Oc2cccc3c(C)nn(Cc4cccc(Cl)c4)c(=O)c23)n1 | < 50%
COc1cc(OC)nc(Oc2cccc3c(C)nn(Cc4ccccc4C)c(=O)c23)n1 | < 50%
CCCCn1nc(C)c2cccc(Oc3nc(OC)cc(OC)n3)c2c1=O | < 50%
